Measurements reported in ChEMBL document CHEMBL4177755, “Combating Drug-Resistant Fungi with Novel Imperfectly Amphipathic Palindromic Peptides” (J Med Chem, 2018).

Tests used:
Escherichia coli [1] = experiment: Antibacterial activity against Escherichia coli ATCC 25922 after 24 hrs; assay type: functional; conditions: ATCC 25922, 24 h
Procedure, shortened: (§1)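 Broth microdilution. Mid-log bacteria in MHB at a final (0.5−1) × 10^5 CFU/mL were mixed with equal volumes of peptide serially diluted in 0.2% BSA. Plates were incubated 24 h at 37 °C and read at A492. MIC is the lowest concentration inhibiting 95% of growth. Each test was repeated at least 3 times.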

Escherichia coli [2] = experiment: Antibacterial activity against Escherichia coli 1005 after 24 hrs; assay type: functional; conditions: Escherichia coli, 1005, 24 h; procedure, shortened: as §1
Salmonella typhimurium = experiment: Antibacterial activity against Salmonella typhimurium ATCC 14028 after 24 hrs; assay type: functional, Salmonella enterica subsp. enterica serovar Typhimurium; conditions: Salmonella enterica, ATCC 14028, 24 h; procedure, shortened: as §1
Staphylococcus aureus [3] = experiment: Antibacterial activity against methicillin-resistant Staphylococcus aureus ATCC 4330 after 24 hrs; assay type: functional; conditions: ATCC 4330, 24 h
Procedure, shortened: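 Modified NCCLS broth microdilution. Mid-log bacteria at (0.5−1) × 10^5 CFU/mL in MHB were mixed 1:1 with peptide serially diluted in 0.2% BSA and incubated 24 h at 37 °C. Absorbance was read at 492 nm; MIC is the lowest concentration inhibiting 95% of growth. At least 3 repeats.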

[4] = tested on: Staphylococcus epidermidis; experiment: Antibacterial activity against Staphylococcus epidermidis ATCC 12228 after 24 hrs; assay type: functional; conditions: ATCC 12228, 24 h; procedure, shortened: as §1
Escherichia coli [5] = experiment: Bactericidal activity against Escherichia coli 1005; assay type: functional; conditions: read-out: MBC99.9
Procedure, shortened: (§2)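 Wells from the 24 h, 37 °C MHB microdilution plates (bacteria at a final (0.5−1) × 10^5 CFU/mL; peptide diluted in 0.2% BSA) were plated on agar and incubated overnight. MBC is the lowest concentration killing >99.9% of cells. Each test was reproduced at least 3 times.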

Staphylococcus aureus [6] = experiment: Bactericidal activity against Staphylococcus aureus ATCC 29213; assay type: functional; conditions: read-out: MBC99.9; procedure, shortened: as §2
Staphylococcus aureus [7] = experiment: Bactericidal activity against methicillin-resistant Staphylococcus aureus ATCC 4330; assay type: functional; conditions: read-out: MBC99.9
Procedure, shortened: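 Bacteria at (0.5−1) × 10^5 CFU/mL in MHB were exposed to serially diluted peptide (0.2% BSA) for 24 h at 37 °C, then 50 μL aliquots were plated on agar overnight. MBC is the lowest concentration killing >99.9% of cells. At least 3 repeats.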

Staphylococcus aureus [8] = experiment: Bactericidal activity against Staphylococcus aureus ATCC 25923; assay type: functional; conditions: read-out: MBC99.9; procedure, shortened: as §2
Candida albicans [9] = experiment: Antifungal activity against Candida albicans SP3876 after 48 hrs by broth microdilution method; assay type: functional; conditions: SP3876, 48 h
Procedure, shortened: (§3)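 Modified CLSI M27-A2 broth microdilution. Yeast at (0.5−1) × 10^3 CFU/mL in MOPS-buffered RPMI 1640 was mixed 1:1 with peptide serially diluted in 0.2% BSA and incubated 48 h at 28 °C. Absorbance was read at 492 nm; MIC is the lowest concentration inhibiting 95% of growth. Triplicate, three biological replicates.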

Candida albicans [10] = experiment: Antifungal activity against Candida albicans isolated from alveolar fluid after 48 hrs by broth microdilution method; assay type: functional; procedure, shortened: as §3
Candida albicans [11] = experiment: Antifungal activity against Candida albicans 14936 after 48 hrs by broth microdilution method; assay type: functional; conditions: Candida albicans, 14936, 48 h; procedure, shortened: as §3
Candida albicans [12] = experiment: Fungicidal activity against Candida albicans cgmcc 2.2086 after 96 hrs; assay type: functional; conditions: cgmcc 2.2086, 96 h, read-out: MFC99.9
Procedure, shortened: (§4)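 After the 48 h, 28 °C broth microdilution in MOPS-buffered RPMI 1640 (inoculum (0.5−1) × 10^3 CFU/mL), 50 μL from each well was plated on YM agar for a further 48 h at 28 °C. MFC is the lowest concentration killing at least 99.9% of cells. Triplicate, three biological replicates.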

Candida albicans [13] = experiment: Fungicidal activity against Candida albicans SP3903 after 96 hrs; assay type: functional; conditions: SP3903, 96 h, read-out: MFC99.9; procedure, shortened: as §4
Candida albicans [14] = experiment: Fungicidal activity against Candida albicans SP3902 after 96 hrs; assay type: functional; conditions: SP3902, 96 h, read-out: MFC99.9; procedure, shortened: as §4
Candida albicans [15] = experiment: Fungicidal activity against Candida albicans SP3876 after 96 hrs; assay type: functional; conditions: SP3876, 96 h, read-out: MFC99.9; procedure, shortened: as §4
Candida albicans [16] = experiment: Fungicidal activity against Candida albicans isolated from alveolar fluid after 96 hrs; assay type: functional; conditions: read-out: MFC99.9; procedure, shortened: as §4
Candida albicans [17] = experiment: Fungicidal activity against fluconazole-resistant Candida albicans 56452 after 96 hrs; assay type: functional; conditions: Candida albicans, 56452, 96 h; read-out: MFC99.9; procedure, shortened: as §4
Candida tropicalis = experiment: Fungicidal activity against Candida tropicalis cgmcc 2.1975 after 96 hrs; assay type: functional; conditions: cgmcc 2.1975, 96 h, read-out: MFC99.9
Procedure, shortened: (§5)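 Wells from the 48 h, 28 °C RPMI 1640/MOPS microdilution plates were plated on YM agar and incubated a further 48 h at 28 °C. MFC is the lowest concentration killing at least 99.9% of cells. Run in triplicate with three biological replicates.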

Pichia kudriavzevii = experiment: Fungicidal activity against Candida krusei cgmcc 2.1857 after 96 hrs; assay type: functional; conditions: cgmcc 2.1857, 96 h, read-out: MFC99.9; procedure, shortened: as §5
Erythrocyte = experiment: Hemolytic activity in human RBC after 1 hr; assay type: ADME, cell-based
Procedure, shortened: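 Fresh human erythrocytes, diluted 10-fold in PBS pH 7.4, were mixed with equal volumes of peptide and held 1 h at 37 °C. After centrifugation at 1000g, supernatant hemoglobin was read at 576 nm. PBS set 0% and 0.1% Triton X-100 set 100% lysis. MHC is the concentration causing 10% hemolysis. At least three experiments were run, each in technical triplicate.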

Escherichia coli [18] = experiment: Antibacterial activity against Escherichia coli ATCC 25922 after 18 hrs in presence of NH4Cl by broth dilution method; assay type: functional; conditions: ATCC 25922, 18 h
Escherichia coli [19] = experiment: Antibacterial activity against Escherichia coli ATCC 25922 after 18 hrs in presence of CaCl2 by broth dilution method; assay type: functional; conditions: ATCC 25922, 18 h
Escherichia coli [20] = experiment: Antibacterial activity against Escherichia coli ATCC 25922 after 18 hrs in presence of ZnCl2 by broth dilution method; assay type: functional; conditions: ATCC 25922, 18 h
Candida albicans [21] = experiment: Antifungal activity against Candida albicans cgmcc 2.2086 in presence of NaCl by broth dilution method; assay type: functional
Candida albicans [22] = experiment: Antifungal activity against Candida albicans cgmcc 2.2086 in presence of MgCl2 by broth dilution method; assay type: functional
Candida albicans [23] = experiment: Antifungal activity against Candida albicans cgmcc 2.2086 in presence of CaCl2 by broth dilution method; assay type: functional
Candida albicans [24] = experiment: Antifungal activity against Candida albicans cgmcc 2.2086 in presence of ZnCl2 by broth dilution method; assay type: functional
Candida albicans [25] = experiment: Antifungal activity against Candida albicans 58288 after 48 hrs by broth microdilution method; assay type: functional; conditions: Candida albicans, 58288, 48 h; procedure, shortened: as §3
Candida albicans [26] = experiment: Fungicidal activity against Candida albicans 58288 after 96 hrs; assay type: functional; conditions: Candida albicans, 58288, 96 h; read-out: MFC99.9; procedure, shortened: as §4
[27] = Cytotoxicity against HEK293T cells assessed as cell viability at 2 to 64 uM after 24 hrs by MTT assay relative to control; assay type: cell-based, HEK-293T; conditions: human, read-out: Activity
Procedure, shortened: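 MTT viability assay. RAW264.7 or HEK293T cells at (1.0−2.0) × 10^5 per well were exposed to a peptide concentration series for 24 h at 37 °C in 5% CO2. MTT was then added at 0.5 mg/mL final for 4 h; formazan was dissolved in DMSO and read at 570 nm. Results average three independent trials.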

Substance: H-WWRRWRRWW-NH2
- MIC95 (Escherichia coli [1]): 8 µM
- MIC95 (Escherichia coli [2]): 4 µM
- MIC95 (Salmonella typhimurium): 8 µM
- MIC95 (Staphylococcus aureus [3]): 4 µM
- MIC95 [4]: 4 µM
- MBC (Escherichia coli [5]): 8 µM
- MBC (Staphylococcus aureus [6]): 16 µM
- MBC (Staphylococcus aureus [7]): 4 µM
- MBC (Staphylococcus aureus [8]): 8 µM
- MIC95 (Candida albicans [9]): 4 µM
- MIC95 (Candida albicans [10]): 8 µM
- MIC95 (Candida albicans [11]): 8 µM
- MFC (Candida albicans [12]): 16 µM
- MFC (Candida albicans [13]): 4 µM
- MFC (Candida albicans [14]): 8 µM
- MFC (Candida albicans [15]): 4 µM
- MFC (Candida albicans [16]): 16 µM
- MFC (Candida albicans [17]): 8 µM
- MFC (Candida tropicalis): 8 µM
- MFC (Pichia kudriavzevii): 4 µM
- HC10 (Erythrocyte): > 128 µM
- MIC (Escherichia coli [18]): 8 µM
- MIC (Escherichia coli [19]): 32 µM
- MIC (Escherichia coli [20]): 16 µM
- MIC (Candida albicans [21]): 16 µM
- MIC (Candida albicans [22]): 8 µM
- MIC (Candida albicans [23]): 16 µM
- MIC (Candida albicans [24]): 8 µM
- MIC95 (Candida albicans [25]): 8 µM
- MFC (Candida albicans [26]): 8 µM

Substance: H-RLLRRLRRLLR-NH2
- viability at 24 h, up to 64 µM [27]: 70 to 80%
- MIC95 (Escherichia coli [1]): 4 µM
- MIC95 (Escherichia coli [2]): 4 µM
- MIC95 (Salmonella typhimurium): 8 µM
- MIC95 (Staphylococcus aureus [3]): 8 µM
- MIC95 [4]: 4 µM
- MBC (Escherichia coli [5]): 4 µM
- MBC (Staphylococcus aureus [6]): 16 µM
- MBC (Staphylococcus aureus [7]): 16 µM
- MBC (Staphylococcus aureus [8]): 16 µM
- MIC95 (Candida albicans [9]): 4 µM
- MIC95 (Candida albicans [10]): 8 µM
- MIC95 (Candida albicans [11]): 8 µM
- MFC (Candida albicans [12]): 16 µM
- MFC (Candida albicans [13]): 4 µM
- MFC (Candida albicans [14]): 8 µM
- MFC (Candida albicans [15]): 8 µM
- MFC (Candida albicans [16]): 16 µM
- MFC (Candida albicans [17]): 8 µM
- MFC (Candida tropicalis): 4 µM
- MFC (Pichia kudriavzevii): 8 µM
- HC10 (Erythrocyte): > 128 µM
- MIC (Escherichia coli [18]): 4 µM
- MIC (Escherichia coli [19]): 8 µM
- MIC (Escherichia coli [20]): 8 µM
- MIC (Candida albicans [21]): 16 µM
- MIC (Candida albicans [22]): 32 µM
- MIC (Candida albicans [23]): 8 µM
- MIC (Candida albicans [24]): 8 µM
- MIC95 (Candida albicans [25]): 4 µM
- MFC (Candida albicans [26]): 16 µM

Substance: H-LLRRLRRLL-NH2
- viability at 24 h, up to 64 µM [27]: 70 to 80%
- MIC95 (Escherichia coli [1]): 16 µM
- MIC95 (Escherichia coli [2]): 16 µM
- MIC95 (Salmonella typhimurium): 16 µM
- MIC95 (Staphylococcus aureus [3]): 8 µM
- MIC95 [4]: 16 µM
- MBC (Escherichia coli [5]): 16 µM
- MBC (Staphylococcus aureus [6]): 64 µM
- MBC (Staphylococcus aureus [7]): 16 µM
- MBC (Staphylococcus aureus [8]): 32 µM
- MIC95 (Candida albicans [9]): 32 µM
- MIC95 (Candida albicans [10]): 64 µM
- MIC95 (Candida albicans [11]): 32 µM
- MFC (Candida albicans [12]): 64 µM
- MFC (Candida albicans [13]): 16 µM
- MFC (Candida albicans [14]): > 64 µM
- MFC (Candida albicans [15]): 4 µM
- MFC (Candida albicans [16]): > 64 µM
- MFC (Candida albicans [17]): 32 µM
- MFC (Candida tropicalis): 8 µM
- MFC (Pichia kudriavzevii): 8 µM
- HC10 (Erythrocyte): > 128 µM
- MIC (Escherichia coli [18]): 16 µM
- MIC (Escherichia coli [19]): 64 µM
- MIC (Escherichia coli [20]): 16 µM
- MIC (Candida albicans [21]): 64 µM
- MIC (Candida albicans [22]): 64 µM
- MIC (Candida albicans [23]): 64 µM
- MIC (Candida albicans [24]): 64 µM
- MIC95 (Candida albicans [25]): 64 µM
- MFC (Candida albicans [26]): 32 µM
